Results as given in ChEMBL document CHEMBL1149311, “Synthesis and antitumor activity of methyltriazene prodrugs simultaneously releasing DNA-methylating agents and the antiresistance drug O(6)-benzylguanine” (J Med Chem, 2004).

Columns and labels:
MCF7 [1] = assay: Antitumor activity against human MCF7 cells at 50 uM relative to control; assay type: functional
Summary of the method: (§1)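 Tested in the NCI three-cell-line one-dose primary anticancer prescreen. The read-out is growth as % of untreated control cells (100%) at 50 μM.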

[2] = Half life of hydrolysis in deuterated phosphate buffer at pD 7.8; conditions: pH 7.8
SF-268 [3] = assay: Antitumor activity against human SF268 cells at 50 uM relative to control; assay type: functional; summary of the method: as §1
NCI-H460 [4] = assay: Antitumor activity against human NCI-H460 cells at 50 uM relative to control; assay type: functional; summary of the method: as §1
SF-268 [5] = assay: Antitumor activity against human SF268 cells at 100 uM relative to control; assay type: functional
Summary of the method: (§2)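 NCI three-cell-line one-dose primary anticancer prescreen at 100 µM. Growth is expressed as % of untreated control cells, with the control taken as 100%.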

MCF7 [6] = assay: Antitumor activity against human MCF7 cells at 100 uM relative to control; assay type: functional; summary of the method: as §2
NCI-H460 [7] = assay: Antitumor activity against human NCI-H460 cells at 100 uM relative to control; assay type: functional; summary of the method: as §2
NCI [8] = assay: Antitumor activity against human NCI leukemia cell line panel; assay type: functional, cell-based
Summary of the method: (§3)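 Tested in the NCI in vitro disease-oriented human tumor cell screen. The endpoints are IC50 (molar concentration giving 50% growth inhibition), TGI (total growth inhibition) and LC50 (50% net cell death). The maximal concentration tested was 100 μM. Subpanel values are means of several individual cell lines.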

NCI [9] = assay: Antitumor activity against human NCI breast cancer cell line panel; assay type: functional, cell-based; summary of the method: as §3
[10] = test system: Non-small cell lung cancer cell line; assay: Antitumor activity against human NCI non-small cell lung cancer cell line panel; assay type: functional, cell-based; summary of the method: as §3
carcinoma cell line = assay: Antitumor activity against human NCI ovarian carcinoma cell line panel; assay type: functional, cell-based; summary of the method: as §3
NCI [11] = assay: Antitumor activity against NCI human melanoma cell line panel; assay type: functional, cell-based; summary of the method: as §3
NCI [12] = assay: Antitumor activity against human NCI renal cancer cell line panel; assay type: functional, cell-based; summary of the method: as §3
NCI [13] = assay: Antitumor activity against human NCI prostate cancer cell line panel; assay type: functional, cell-based; summary of the method: as §3
NCI [14] = assay: Antitumor activity against human NCI CNS cancer cell line panel; assay type: functional, cell-based; summary of the method: as §3
NCI [15] = assay: Antitumor activity against human NCI colon cancer cell line panel; assay type: functional, cell-based; summary of the method: as §3

| SMILES | half-life ([2]; deuterated phosphate buffer) [h] | Activity (SF-268 [5]) [%] | Activity (MCF7 [6]) [%] | Activity (NCI-H460 [7]) [%] | also measured |
| --- | --- | --- | --- | --- | --- |
| COC(=O)c1ccc(OC(=O)N(C)/N=N/c2nc(OCc3ccccc3)c3nc[nH]c3n2)cc1 | 2.45 |  |  |  | Activity (MCF7 [1]): 116%; Activity (SF-268 [3]): 107%; Activity (NCI-H460 [4]): 53% |
| CCOC(=O)N(C)/N=N/c1nc(OCc2ccccc2)c2nc[nH]c2n1 | 58.3 | 91 | 103 | 90 |  |
| CN(/N=N/c1nc(OCc2ccccc2)c2nc[nH]c2n1)C(=O)c1cccnc1 | 8.83 |  |  |  |  |
| CC(=O)N(C)/N=N/c1nc(OCc2ccccc2)c2nc[nH]c2n1 | 58.3 | 78 | 99 | 89 |  |
| CN(/N=N/c1nc(OCc2ccccc2)c2nc[nH]c2n1)C(=O)Oc1ccccc1 | 19.2 | 102 | 107 | 87 |  |
| CN(/N=N/c1nc(OCc2ccccc2)c2nc[nH]c2n1)C(=O)c1ccc([N+](=O)[O-])cc1 | 16 |  |  |  |  |
| CN(/N=N/c1nc(OCc2ccccc2)c2nc[nH]c2n1)C(=O)Oc1ccc(C(N)=O)cc1 | 6.42 |  |  |  |  |
| CN(/N=N/c1nc(OCc2ccccc2)c2nc[nH]c2n1)C(=O)Oc1ccc(S(N)(=O)=O)cc1 | 2.82 |  |  |  |  |
| CC(=O)Nc1ccc(OC(=O)N(C)/N=N/c2nc(OCc3ccccc3)c3nc[nH]c3n2)cc1 | 19.3 |  |  |  |  |
| CN(/N=N/c1nc(OCc2ccccc2)c2nc[nH]c2n1)C(=O)c1ccccc1 | 38.3 | 79 | 107 | 93 |  |
| Cn1nnc2c(C(N)=O)ncn2c1=O [TEMOZOLOMIDE] |  |  |  |  | IC50 (NCI [8]): 79 µM; TGI (NCI [8]): > 100 µM; CC50 (NCI [8]; read-out: LC50 (the source's name)): > 100 µM; IC50 (NCI [9]): 100 µM; IC50 [10]: 100 µM; IC50 (carcinoma cell line): 91 µM; IC50 (NCI [11]): 98 µM; IC50 (NCI [12]): 98 µM; IC50 (NCI [13]): 100 µM; half-life ([2]; buffer): 0.417 h; IC50 (NCI [14]): 93 µM; IC50 (NCI [15]): 100 µM |
